Reference: ChEMBL document CHEMBL4665815, “Di-bromo-Based Small-Molecule Inhibitors of the PD-1/PD-L1 Immune Checkpoint” (J Med Chem, 2020)
Active and inactive are the calls of the source. The calls are words filed in the database; no cut-off is given here.

Legend:
[1] = Binding affinity to human PD1 (34-150 residues) extracellular domain C93S mutant expressed in Escherichia coli BL21 (DE3) incubated for 2 hrs by TR-FRET assay
[2] = target: Programmed cell death 1 ligand 1 (Mus musculus) (UniProt Q9EP73); experiment: Binding affinity to mouse PD1-L1 (19-134 residues) expressed in Escherichia coli BL21 (DE3) incubated for 1 hr by MST analysis
Chain of Programmed cell death 1 ligand 1 (Mus musculus) (Q9EP73 whole entry, the tested form may be a part): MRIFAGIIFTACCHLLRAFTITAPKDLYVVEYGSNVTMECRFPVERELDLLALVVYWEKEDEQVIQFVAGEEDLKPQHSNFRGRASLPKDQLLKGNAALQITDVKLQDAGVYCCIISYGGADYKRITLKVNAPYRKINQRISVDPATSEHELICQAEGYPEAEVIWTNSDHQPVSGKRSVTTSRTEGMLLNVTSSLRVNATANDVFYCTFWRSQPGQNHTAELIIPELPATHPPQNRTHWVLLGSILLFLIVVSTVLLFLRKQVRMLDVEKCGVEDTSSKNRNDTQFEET

[3] = target: T1, Programmed cell death protein 1/Programmed cell death 1 ligand 1 (Homo sapiens, UniProt Q15116+Q9NZQ7); experiment: Inhibition of hPD-1/hPD-L1 immune checkpoint using PD-L1 expressing human aAPCs and PD-1 expressing human Jurkat cells assessed as activation of effector Jurkat T cells at 0.01 to 100 uM incubated for 6 hrs by luciferase reporter gene based immune checkpoint blockade cell-based assay; conditions: dose microM 0.01-100, time 6.0 hrs
T1 sequence (Q15116 whole entry): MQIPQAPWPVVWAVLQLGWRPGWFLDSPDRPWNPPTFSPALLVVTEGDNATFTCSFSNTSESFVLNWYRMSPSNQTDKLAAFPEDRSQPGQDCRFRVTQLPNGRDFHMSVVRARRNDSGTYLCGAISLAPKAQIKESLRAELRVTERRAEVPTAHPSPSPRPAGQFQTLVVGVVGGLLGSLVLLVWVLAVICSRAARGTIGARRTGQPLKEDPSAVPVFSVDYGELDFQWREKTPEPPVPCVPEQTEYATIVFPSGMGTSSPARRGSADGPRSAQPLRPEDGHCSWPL
T1 sequence (Q9NZQ7 whole entry): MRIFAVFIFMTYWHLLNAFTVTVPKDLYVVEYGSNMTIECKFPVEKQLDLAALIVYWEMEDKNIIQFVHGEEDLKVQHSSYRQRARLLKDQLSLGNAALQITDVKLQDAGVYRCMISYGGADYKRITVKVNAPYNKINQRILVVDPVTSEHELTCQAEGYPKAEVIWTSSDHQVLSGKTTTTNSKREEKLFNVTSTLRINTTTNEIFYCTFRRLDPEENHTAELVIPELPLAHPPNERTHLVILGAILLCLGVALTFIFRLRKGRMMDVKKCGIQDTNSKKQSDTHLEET
Method in brief: (§1)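 CHO-K1 aAPCs expressing hPD-L1 and a TCR ligand were seeded at 10 000/well 17 h ahead. Compounds were serially diluted 2.5-fold in DMSO, then 1000-fold into RPMI with 1% FBS (0.1% DMSO final). Jurkat hPD-1 NFAT-RE luciferase effector cells were added at 20 000/well for 6 h. Bio-Glo luminescence was read as fold induction over DMSO controls. EC50 came from Hill fits with the durvalumab maximum as the ceiling. Mean ± SEM, 4–7 experiments.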

[4] = organism: Homo sapiens; experiment: Binding affinity to 15N labelled human PD1 N66A mutant assessed as induction of dissociation of PD-1 N66A mutant/PDL1 complex by w-AIDA-NMR 2D assay
Method in brief: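 Uniformly 15N-labelled hPD-1 N66A mutant, expressed in bacteria grown at 28 °C in M9 medium with 15NH4Cl as the sole nitrogen source and induced with 1 mM IPTG. Protein was refolded from inclusion bodies and purified by size-exclusion chromatography in 25 mM sodium phosphate pH 6.4, 100 mM NaCl. 1H–15N signals were followed by SOFAST HMQC.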

[5] = organism: Homo sapiens; experiment: Binding affinity to 15N labelled human PD1 N66A mutant assessed as induction of dissociation of PD-1 N66A mutant/PDL1 complex by w-AIDA-NMR 1D assay
[6] = target: Programmed cell death protein 1/Programmed cell death 1 ligand 1 (Homo sapiens, UniProt Q9NZQ7); experiment: (§2) Inhibition of hPD-1/hPD-L1 immune checkpoint using PD-L1 expressing human aAPCs and PD-1 expressing human Jurkat cells assessed as activation of effector Jurkat T cells incubated for 6 hrs by luciferase reporter gene based immune checkpoint blockade cell-based assay; method in brief: as §1
Chain of Programmed cell death protein 1/Programmed cell death 1 ligand 1 (Homo sapiens, UniProt Q9NZQ7) (Q15116 whole entry): as the sequence (Q15116 whole entry) above
Chain of Programmed cell death protein 1/Programmed cell death 1 ligand 1 (Homo sapiens, UniProt Q9NZQ7) (Q9NZQ7 whole entry): as the sequence (Q9NZQ7 whole entry) above

[7] = target: T1, Programmed cell death protein 1/Programmed cell death 1 ligand 1; experiment: as §2; method in brief: as §1
[8] = target: T1, Programmed cell death protein 1/Programmed cell death 1 ligand 1; experiment: Inhibition of PD-1/PD-L1 immune checkpoint using PD-L1 expressing human aAPCs and PD-1 expressing human PBMC assessed as increase in PD-1 receptor expression on surface of CD8+ T cells incubated for 48 hrs by flow cytometry
Method in brief: (§3)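 PBMCs from healthy donors were isolated by density-gradient centrifugation. They were added at 400 000 cells/well onto preseeded CHO-K1 hPD-L1 aAPCs and cultured 48 h with compound, DMSO or atezolizumab (5 μg/mL). Cells were detached and stained 20 min at room temperature for CD69, CD4, CD8 and PD-1, then analysed by flow cytometry. Values are mean ± SD of three independent experiments with different donors; Student's t test.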

[9] = target: T1, Programmed cell death protein 1/Programmed cell death 1 ligand 1; experiment: Inhibition of hPD-1/hPD-L1 immune checkpoint using PD-L1 expressing human aAPCs and PD-1 expressing human Jurkat cells assessed as activation of effector Jurkat T cells at 50 uM incubated for 6 hrs by luciferase reporter gene based immune checkpoint blockade cell-based assay relative to control; method in brief: as §1
[10] = target: Programmed cell death 1 ligand 1 (Homo sapiens) (UniProt Q9NZQ7); experiment: Binding affinity to human PD-L1 (18 to 134 residues) assessed as induction of protein dimerization by 1H NMR method
Chain of Programmed cell death 1 ligand 1 (Homo sapiens) (Q9NZQ7 whole entry, the tested form may be a part): as the sequence (Q9NZQ7 whole entry) above

[11] = system: Jurkat; experiment: Toxicity in human Jurkat cells at >100 uM incubated for 24 hrs; format: cell-based
[12] = Binding affinity to Fc-tagged human PD-1 assessed as induction of dissociation of PD-1 N66A mutant/His-and Fc-tagged human PD-L1complex pre-incubated for 30 mins with PDL1 and measured after 1 hr by competitive ELISA
[13] = system: PBMC; experiment: Effect on CD69 expression in human PBMC; format: functional; method in brief: as §3
[14] = target: T1, Programmed cell death protein 1/Programmed cell death 1 ligand 1; experiment: Inhibition of PD-1/PD-L1 immune checkpoint using PD-L1 expressing human aAPCs and PD-1 expressing human PBMC assessed as increase in PD-1 receptor expression on surface of CD4+ T cells incubated for 48 hrs by flow cytometry; method in brief: as §3
[15] = Solubility in water; format: physicochemical; conditions: buffer
[16] = Solubility in DMSO; format: physicochemical
[17] = system: Jurkat; experiment: Toxicity in human Jurkat cells assessed as reduction in cell viability at 40 uM incubated for 24 hrs relative to control; format: cell-based

IC50 [1] [µM]	Structure (SMILES)	further results
> 100	OCc1cccc(OCc2cccc(-c3cccc(F)c3)c2Br)c1	–
50	Cc1cc(C=O)ccc1OCc1cccc(-c2ccccc2)c1Br	–
55.9	OCc1cccc(-c2ccccc2)c1F	Activity [4]: Active; Activity [5]: Active
50	O=Cc1ccc(OCc2cccc(-c3ccccc3)c2Br)cc1	–
> 100	OCc1cccc(-c2ccccc2)c1-c1ccccc1	–
50.7	BrCc1cccc(-c2ccccc2)c1Br	Activity [4]: Active; Activity [5]: Active
100	Fc1cccc(-c2cccc(CBr)c2Br)c1	–
64.4	BrCc1cccc(-c2ccc3c(c2)OCCO3)c1Br	–
28.6	COC(=O)c1ccc(OCc2cccc(-c3ccccc3)c2Br)c(Br)c1	–
0.015	O=C(O)[C@@H]1CCCCN1Cc1ccc(OCc2cccc(-c3ccccc3)c2Br)cc1	inhibition [8]: Active; fold change (FC) [9]: 2.1; Activity [10]: Active; EC50 [6]: 6.6 µM; Activity [2]: inactive; Activity [11]: Non-Toxic; IC50 [12]: 0.00147 µM; Activity [13]: inactive; inhibition [14]: Active; Activity [3]: Active
66.3	N#Cc1ccc(-c2cccc(CBr)c2Br)cc1	–
50	O=Cc1ccc(OCc2cccc(-c3ccccc3)c2Br)c(Br)c1	–
> 100	O=Cc1cc(Cl)c(OCc2cccc(-c3ccccc3)c2Br)cc1O	–
> 100	COc1cc(C=O)ccc1OCc1cccc(-c2ccccc2)c1Br	–

Continued, molecule first:

Structure (SMILES)	IC50 [1] [µM]	further results
O=S1(=O)CCN(Cc2ccc(OCc3cccc(-c4cccc(F)c4)c3Br)c(Br)c2)CC1	4.24	–
O=Cc1ccc(OCc2cccc(-c3ccccc3)c2-c2ccccc2)c(Br)c1	> 100	–
O=Cc1ccc(OCc2cccc(-c3ccc4c(c3)OCCO4)c2Br)c(Br)c1	35.4	–
CC(=O)NCCNCc1ccc(OCc2cccc(-c3ccc(C#N)cc3)c2Br)c(Br)c1	5.11	–
Cc1c(COc2ccc(CN3CCCC[C@H]3C(=O)O)cc2)cccc1-c1ccccc1	–	Activity [2]: inactive; Activity [3]: Active
O=Cc1ccc(OCc2cccc(-c3cccc(F)c3)c2Br)c(Br)c1	55	–
O=C(O)[C@@H]1CCCCN1Cc1ccc(OCc2cccc(-c3ccc4c(c3)OCCO4)c2Br)c(Br)c1	0.401	EC50 [6]: > 40 µM; Activity [3]: Active
O=Cc1ccc(OCc2cccc(-c3ccc4c(c3)OCCO4)c2F)c(Br)c1	> 100	–
N#Cc1cc(COc2cc(OCc3cccc(-c4ccccc4)c3Br)c(Cl)cc2C=O)ccn1	29.4	EC50 [7]: > 40 µM; Activity [3]: Active
O=C(O)[C@@H]1CCCCN1Cc1ccc(OCc2cccc(-c3cccc(F)c3)c2Br)c(Br)c1	0.0653	–
N#Cc1cc(COc2cc(OCc3cccc(-c4ccccc4)c3-c3ccccc3)c(Cl)cc2C=O)ccn1	23.8	EC50 [7]: > 40 µM; Activity [3]: Active
CC(=O)NCCNCc1ccc(OCc2cccc(-c3ccc4c(c3)OCCO4)c2F)c(Br)c1	0.0227	–
O=C(O)[C@@H]1C[C@H](O)CN1Cc1ccc(OCc2cccc(-c3ccccc3)c2-c2ccccc2)c(Br)c1	29.4	–
OCc1cccc(-c2ccc3c(c2)OCCO3)c1F	55.5	–
N#Cc1cccc(COc2cc(OCc3cccc(-c4ccccc4)c3Br)c(Cl)cc2C=O)c1	0.552	EC50 [7]: > 40 µM; Activity [3]: Active
N#Cc1ccc(-c2cccc(COc3ccc(C=O)cc3Br)c2Br)cc1	> 100	–
O=Cc1cc(Cl)c(OCc2cccc(-c3ccccc3)c2-c2ccccc2)cc1O	> 100	–
O=S1(=O)CCN(Cc2cccc(OCc3cccc(-c4cccc(F)c4)c3Br)c2)CC1	22.3	–
N#Cc1cc(COc2cc(OCc3cccc(-c4ccccc4)c3Br)c(Cl)cc2CN2C[C@@H](O)C[C@H]2C(=O)O)ccn1	0.0039	Activity [10]: Active; EC50 [6]: 12.2 µM; solubility [15]: Insoluble; solubility [16]: Insoluble; Activity [3]: Active
Cc1c(COc2cc(OCc3cccc(C#N)c3)c(CN3C[C@H](O)C[C@@H]3C(=O)O)cc2Cl)cccc1-c1ccc2c(c1)OCCO2	–	Activity [2]: inactive; Activity [17]: 50%
CC(=O)NCCNCc1ccc(OCc2cccc(-c3cccc(F)c3)c2Br)c(Br)c1	0.107	–
